Only some compounds are listed: those with a hit (about 3.5% of all), similar ones and a draw of the others.
MrgX1 agonist: human MrgX1 receptor agonism, primary screen | B-score at 10 µM | 310,000 compounds, 0.44% hits | MrgX1-HEK293 cells, Fluo-4 calcium fluorescence, agonist mode; active compounds read high;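 active = calcium response B-score plate-corrected fluorescence ratio at least 3 library SD, with starting fluorescence B-score inside 5 SD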
Target sequence (Q96LB2 whole entry, looked up): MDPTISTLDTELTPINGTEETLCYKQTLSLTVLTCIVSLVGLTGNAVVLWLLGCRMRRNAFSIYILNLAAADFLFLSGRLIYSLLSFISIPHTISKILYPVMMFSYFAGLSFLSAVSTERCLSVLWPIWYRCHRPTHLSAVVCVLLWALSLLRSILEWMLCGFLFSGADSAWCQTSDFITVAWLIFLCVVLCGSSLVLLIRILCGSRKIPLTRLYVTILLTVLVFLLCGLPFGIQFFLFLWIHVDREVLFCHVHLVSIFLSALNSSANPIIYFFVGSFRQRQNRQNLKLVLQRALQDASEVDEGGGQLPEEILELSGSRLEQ
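Material: MrgX1-expressing HEK293 cells / Dosing: compound as first of three additions / Incubation: overnight seeding, then 1 h dark dye loading / Signal: Fluo-4 NW calcium fluorescence / Evaluation: B-scored fluorescence response ratio / Benchmarks: positive and negative control wells on each plate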
MrgX1 antag: blocks BAM8-22 activation of human MrgX1 receptor; 310,000 compounds, 1.3% hits; MRGX1-HEK293 calcium flux, Fluo-4, BAM8-22 antagonism; active compounds read low; B-score at 10 µM; Q96LB2;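 active = calcium-response B-score plate-corrected more than 3 library SD below zero, starting fluorescence within 5 deviations, no agonist response on first addition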;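 note: peak minus trough fluorescence over baseline after final BAM8-22 challenge near maximal dose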
RGS4 act: RGS4 potentiation or activation | 310,000 compounds, 0.92% hits | HEK293 M3R/inducible RGS4, carbachol calcium flux Fluo4; active compounds read low | AID 463111 | B-score at 10 µM;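 active = B-score of the integrated calcium signal more than 4 SD below the library mean, with starting fluorescence not abnormally high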;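 note: negative B-score means reduced calcium response which marks RGS4 activation or potentiation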
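test system = M3R-expressing HEK293 line, RGS4 induced by doxycycline | probe or stimulus = carbachol at ECmax as muscarinic agonist stimulus | timing = dye loading 30 min 37 °C, buffer rest 30 min RT | signal = calcium dye Fluo4 fluorescence | evaluation = B score from integrated fluorescence ratio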
MrgX1 allo act: human MrgX1 positive allosteric modulation, primary screen. MrgX1-HEK293, Fluo-4 calcium flux, FDSS; active compounds read high. B-score at 10 µM. 310,000 compounds, 0.63% hits;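 active = plate-corrected calcium response at least 3 library SD above typical, normal starting fluorescence, not activating the receptor alone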;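 note: compound read alongside a low EC10 to EC30 dose of BAM8-22 agonist; peak minus trough fluorescence over baseline measured at the second addition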
RGS4 block: inhibitors of human RGS4; HEK293 M3R/RGS4 inducible, Fluo-4 calcium flux; active compounds read high; triggered by carbachol at its EC20; AID 463165; 310,000 compounds, 0.45% hits; P49798; B-score at 10 µM;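 active = B-score, a plate-corrected calcium signal, over three deviations above library mean, with baseline fluorescence within five deviations of library mean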;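 note: RGS4 expression induced by doxycycline in cells with stable M3 receptor; B-score is computed from the integrated fluorescence ratio over baseline after carbachol; higher B-score means a larger calcium signal and so more RGS4 inhibition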
Target sequence (P49798 whole entry, looked up): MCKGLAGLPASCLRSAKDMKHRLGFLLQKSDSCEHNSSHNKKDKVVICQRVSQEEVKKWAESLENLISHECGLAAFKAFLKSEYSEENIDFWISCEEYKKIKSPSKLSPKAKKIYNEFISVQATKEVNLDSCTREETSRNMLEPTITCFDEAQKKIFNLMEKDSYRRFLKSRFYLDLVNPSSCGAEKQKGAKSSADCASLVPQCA
MrgX1 ant reconf: confirmation of human MrgX1 receptor antagonists | remaining BAM8-22 calcium response % of control (active compounds read low), % at 10 µM | 2,300 compounds, 19% hits | MrgX1-HEK293, BAM8-22 calcium flux, Fluo-4; active compounds read low | shares compounds with MrgX1 antag | AID 602420;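 active = remaining agonist calcium response no higher than 100% minus 3 SD of agonist-only control wells, with starting fluorescence near control levels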;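 note: agonist BAM8-22 given at a near maximal EC90 to ECmax level; peak minus minimum fluorescence divided by baseline after agonist addition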
HEK293 Ca flux: activity in parental HEK293 cells lacking MrgX1 | fluorescence ratio F(max-min)/F0 at 10 µM | 4,000 compounds, 2% hits | Fluo-4 calcium fluorescence, FDSS | shares compounds with MrgX1 antag;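 active = duplicate-averaged calcium fluorescence ratio at least three times the standard deviation of buffer wells, a nonspecific response in parental cells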
HEK293 Ca counter: MrgX1 allosteric activator counter-screen hit in parental HEK293 cells; shares compounds with MrgX1 antag; parental HEK293 calcium flux, Fluo-4 fluorescence ratio; active compounds read high; fluorescence ratio F(max-min)/F0 at 10 µM; 4,000 compounds, 0.4% hits; AID 624114;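 active = calcium fluorescence ratio, averaged over duplicates, at least 3 SD of the buffer-well ratio, meaning a nonspecific response in receptor-free cells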;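 note: untransfected parental HEK293 lacking MrgX1 used as counterscreen for MrgX1 allosteric activators; fluorescence change taken during the second addition on a kinetic imager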
HEK293 Ca cntr2: activity in parental HEK293 cells lacking MrgX1 receptor. shares compounds with MrgX1 antag. Fluo-4 calcium fluorescence (FDSS); active compounds read high. fluorescence ratio F(max-min)/F0 at 10 µM. 4,000 compounds, 8.7% hits. AID 624115;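 active = calcium fluorescence ratio at least three times the spread of buffer wells, meaning a non-specific response in parental cells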
A number is an active result; – = inactive; · = no result given.

SMILES	MrgX1 agonist	MrgX1 antag	RGS4 act	MrgX1 allo act	RGS4 block	MrgX1 ant reconf	HEK293 Ca flux	HEK293 Ca counter	HEK293 Ca cntr2
COc1cc(/C=C/C(=O)OCC(=O)Nc2oc(C)c3c(C)n[nH]c(=O)c23)ccc1OC(F)F	–	–	–	–	–	·	·	·	·
CCOC(=O)Cn1c(=O)cc(C)c2ccccc21	–	-8.48	–	–	–	–	–	–	–
CC1CCC(C(C)C)C(OC(=O)Cn2c(-c3ccc(Cl)cc3)[n+](C)c3ccccc32)C1 (configuration not stated)	–	-9.93	-8.58	–	–	45.3%	–	–	–
O=C1O/C(=C/c2ccccc2)N=C1c1ccccc1	–	-4.96	–	–	–	–	–	–	–
COCCN1C(=O)C(=O)/C(=C(/O)c2ccc(C)cc2)C1c1ccccn1 (configuration not stated)	–	-7.67	–	–	–	–	–	–	–
COc1cccc(NC(=O)NNC(=O)c2ccc3c(c2)NC(=O)C(C)(C)O3)c1	–	–	–	–	–	·	·	·	·
CCOC(=O)/C(C#N)=C\C1=C(N2CCOCC2)CC(C)(C)OC1	–	–	–	–	–	·	·	·	·
O=C(NCCO)c1ccc2[nH]c3c(c2c1)CCCC3	–	-6.46	–	–	–	–	–	–	–
O=C(Nc1ccc(Cl)c(Cl)c1)Nc1ccccc1O	–	-5.49	–	–	–	–	–	–	–
CC(=O)Nc1ccc(Br)c2ccccc12	–	–	–	–	–	·	·	·	·
COc1ccc(C2=Nn3c(nnc3-c3ccccn3)SC2)cc1OC	–	–	–	–	–	·	·	·	·
O=S(=O)([O-])CCC[n+]1c(/C=C\Nc2ccccc2)oc2ccc(-c3ccccc3)cc21	·	·	–	·	–	·	·	·	·
O=S(=O)(Nc1nc2ccccc2s1)c1cnc(Cl)c(Br)c1	–	–	–	–	–	·	·	·	·
COc1ccccc1NS(=O)(=O)c1ccc(C)c(C(N)=O)c1	–	–	–	–	–	·	·	·	·
COC(=O)c1ccc(NC(=O)N(c2ccccc2)c2ccccc2)cc1	–	–	–	–	–	·	·	·	·
COc1ccc(OC)c(NC(=O)CN(Cc2ccccc2)S(C)(=O)=O)c1	–	-9.14	–	–	–	–	–	–	–
Cc1c(C(=O)O)[nH]c2c1C(=O)CC(c1ccc(Cl)cc1)C2 (configuration not stated)	–	-4.5	–	–	–	–	–	–	–
CC(=O)Nc1ccc2c(c1)CCCC2=O	–	-4.58	–	–	–	76.7%	–	–	–
Cc1cccc(C(C)C)c1NC(=O)C(C)OC(=O)Cn1cnc2c1c(=O)n(C)c(=O)n2C (configuration not stated)	–	–	–	–	–	·	·	·	·
CC(NC(=O)CCNC(=O)N1CCn2c1nc1ccccc12)c1ccccc1 (configuration not stated)	–	–	–	–	–	·	·	·	·
COc1cc(/C=C2/C(C)=C(C#N)c3nc(N)c(C#N)c(C)c32)ccc1OCC(=O)O	–	–	–	–	–	·	·	·	·
Cc1cc(C(=O)OCC(=O)N2CCN(c3ccccc3)CC2)c2ccccc2n1	–	-5.5	–	–	–	–	–	–	–
COc1ccc(N(CC(=O)NCc2ccccc2)S(=O)(=O)c2c(C)nn(C)c2C)cc1	–	-6.56	–	–	–	–	–	–	–
CC1=CC2=NC(=O)/C(=C\c3ccc(OC(=O)c4ccco4)cc3)C(=N)N2O1	–	–	–	–	–	·	·	·	·
Cc1cc2c3nonc3ccc2n1-c1ccccc1	–	-5.19	–	–	–	83.6%	–	–	–
SMILES	MrgX1 agonist	MrgX1 antag	RGS4 act	MrgX1 allo act	RGS4 block	MrgX1 ant reconf	HEK293 Ca flux	HEK293 Ca counter	HEK293 Ca cntr2
CCOC(=O)Cn1cc(C(=O)C(C)(C)C)c2ccccc21	–	-4.88	–	–	–	–	–	–	–
CO/N=C/C(c1ccc(Cl)nc1)S(=O)(=O)c1ccccc1 (configuration not stated)	–	–	–	–	–	·	·	·	·
COc1ccc(N2CC(O)(c3ccc(F)cc3)[N+]3=C2CCCC3)cc1 (configuration not stated)	–	–	–	–	–	·	·	·	·
COCCCNC(=O)C1c2ccccc2Oc2ccccc21	–	–	–	–	–	·	·	·	·
CC1CCCC(NC(=O)CCS(=O)(=O)c2cc3c(cc2Cl)NC(=O)CO3)C1C (configuration not stated)	–	–	–	–	–	·	·	·	·
CCOC(=O)c1c(C)[nH]c(C)c1C(=O)CSc1nc2ccccc2c(=O)n1-c1ccccc1C	–	–	–	–	–	·	·	·	·
O=[N+]([O-])c1cnc2ccccc2c1	–	–	–	–	–	·	·	·	·
O=C(Nc1ccccc1Br)c1cc(=O)c2ccccc2o1	–	–	–	–	–	·	·	·	·
Nc1nc(/C=C/c2ccc(F)cc2)nc(-c2ccccc2O)n1	–	-6.8	–	–	–	84%	–	–	–
c1ccc(Sc2ccccn2)cc1	–	–	–	–	–	·	·	·	·
CCOc1c(OC)cccc1C1CC(=O)Nc2cc3c(cc21)OCCO3 (configuration not stated)	–	-4.89	–	–	–	–	–	–	–
CN(C)CCNC(=O)c1sc2nc(-c3ccccc3)cc(C(F)(F)F)c2c1N	–	-7.66	–	–	–	–	–	–	–
CCOc1cc(CNc2ccc(OC)cc2)cc(Br)c1OCC(=O)NC(C)(C)C	–	–	–	–	–	·	·	·	·
CCOC(=O)/C(C#N)=C/c1c[nH]c2ccccc12	–	–	–	–	–	·	·	·	·
O=C(Cc1cccs1)N1CCN(S(=O)(=O)c2cc(Cl)ccc2Cl)CC1	–	–	–	–	–	·	·	·	·
O=C(NCc1ccc(Cl)cc1)C1CCN(S(=O)(=O)c2cc([N+](=O)[O-])ccc2Cl)CC1	–	–	–	–	–	·	·	·	·
O=C1C(=O)N(Cc2cccnc2)C(c2ccccn2)/C1=C(/O)c1ccc(F)cc1 (configuration not stated)	–	-5.13	–	–	–	–	–	–	–
Cc1nnc(C)n1/N=C/c1cccnc1	–	-7.14	–	–	–	–	–	–	–
CC1Cc2cc(-c3csc(N)n3)ccc2O1 (configuration not stated)	–	–	–	–	–	·	·	·	·
CCC(=O)Nc1ccc(NC(=S)Nc2ccccc2)cc1	–	-4.8	–	–	–	–	–	–	–
COCCNC(=O)c1ccc(C)cc1C	–	-5.3	–	–	–	73%	–	–	–
Cc1cccc(-n2nnc(C(=O)NCc3ccccc3)c2N)c1	–	-8.4	–	–	–	–	–	–	–
